Results as given in ChEMBL document CHEMBL5321284, “Discovery of a First-in-Class Degrader for the Lipid Kinase PIKfyve” (J Med Chem, 2023).

Legend:
[1] = target: T1, von Hippel-Lindau disease tumor suppressor/1-phosphatidylinositol 3-phosphate 5-kinase (Homo sapiens) (UniProt Q9Y2I7+P40337); assay: PROTAC activity at VHL/PIKfyve in human VCaP cells assessed as induction of PIKfyve degradation at 1 uM incubated for 24 hrs by immunoblot analysis; format: cell-based
Method in brief: (§1)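 VCaP cells treated 24 h at 0.1 or 1.0 µM; percent PIKfyve degradation determined by immunoblotting.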

[2] = target: T1, von Hippel-Lindau disease tumor suppressor/1-phosphatidylinositol 3-phosphate 5-kinase (Homo sapiens); assay: PROTAC activity at VHL/PIKfyve in human VCaP cells assessed as induction of PIKfyve degradation at 0.1 uM incubated for 24 hrs by immunoblot analysis; format: cell-based; method in brief: as §1

T1 sequence (P40337 whole entry partner): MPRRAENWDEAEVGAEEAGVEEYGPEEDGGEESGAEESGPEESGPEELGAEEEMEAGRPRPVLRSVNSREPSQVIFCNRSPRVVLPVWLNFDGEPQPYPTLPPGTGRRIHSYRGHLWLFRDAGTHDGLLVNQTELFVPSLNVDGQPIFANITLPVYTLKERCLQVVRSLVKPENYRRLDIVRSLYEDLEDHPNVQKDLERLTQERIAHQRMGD
T1 sequence (Q9Y2I7 2-2098 limits assumed): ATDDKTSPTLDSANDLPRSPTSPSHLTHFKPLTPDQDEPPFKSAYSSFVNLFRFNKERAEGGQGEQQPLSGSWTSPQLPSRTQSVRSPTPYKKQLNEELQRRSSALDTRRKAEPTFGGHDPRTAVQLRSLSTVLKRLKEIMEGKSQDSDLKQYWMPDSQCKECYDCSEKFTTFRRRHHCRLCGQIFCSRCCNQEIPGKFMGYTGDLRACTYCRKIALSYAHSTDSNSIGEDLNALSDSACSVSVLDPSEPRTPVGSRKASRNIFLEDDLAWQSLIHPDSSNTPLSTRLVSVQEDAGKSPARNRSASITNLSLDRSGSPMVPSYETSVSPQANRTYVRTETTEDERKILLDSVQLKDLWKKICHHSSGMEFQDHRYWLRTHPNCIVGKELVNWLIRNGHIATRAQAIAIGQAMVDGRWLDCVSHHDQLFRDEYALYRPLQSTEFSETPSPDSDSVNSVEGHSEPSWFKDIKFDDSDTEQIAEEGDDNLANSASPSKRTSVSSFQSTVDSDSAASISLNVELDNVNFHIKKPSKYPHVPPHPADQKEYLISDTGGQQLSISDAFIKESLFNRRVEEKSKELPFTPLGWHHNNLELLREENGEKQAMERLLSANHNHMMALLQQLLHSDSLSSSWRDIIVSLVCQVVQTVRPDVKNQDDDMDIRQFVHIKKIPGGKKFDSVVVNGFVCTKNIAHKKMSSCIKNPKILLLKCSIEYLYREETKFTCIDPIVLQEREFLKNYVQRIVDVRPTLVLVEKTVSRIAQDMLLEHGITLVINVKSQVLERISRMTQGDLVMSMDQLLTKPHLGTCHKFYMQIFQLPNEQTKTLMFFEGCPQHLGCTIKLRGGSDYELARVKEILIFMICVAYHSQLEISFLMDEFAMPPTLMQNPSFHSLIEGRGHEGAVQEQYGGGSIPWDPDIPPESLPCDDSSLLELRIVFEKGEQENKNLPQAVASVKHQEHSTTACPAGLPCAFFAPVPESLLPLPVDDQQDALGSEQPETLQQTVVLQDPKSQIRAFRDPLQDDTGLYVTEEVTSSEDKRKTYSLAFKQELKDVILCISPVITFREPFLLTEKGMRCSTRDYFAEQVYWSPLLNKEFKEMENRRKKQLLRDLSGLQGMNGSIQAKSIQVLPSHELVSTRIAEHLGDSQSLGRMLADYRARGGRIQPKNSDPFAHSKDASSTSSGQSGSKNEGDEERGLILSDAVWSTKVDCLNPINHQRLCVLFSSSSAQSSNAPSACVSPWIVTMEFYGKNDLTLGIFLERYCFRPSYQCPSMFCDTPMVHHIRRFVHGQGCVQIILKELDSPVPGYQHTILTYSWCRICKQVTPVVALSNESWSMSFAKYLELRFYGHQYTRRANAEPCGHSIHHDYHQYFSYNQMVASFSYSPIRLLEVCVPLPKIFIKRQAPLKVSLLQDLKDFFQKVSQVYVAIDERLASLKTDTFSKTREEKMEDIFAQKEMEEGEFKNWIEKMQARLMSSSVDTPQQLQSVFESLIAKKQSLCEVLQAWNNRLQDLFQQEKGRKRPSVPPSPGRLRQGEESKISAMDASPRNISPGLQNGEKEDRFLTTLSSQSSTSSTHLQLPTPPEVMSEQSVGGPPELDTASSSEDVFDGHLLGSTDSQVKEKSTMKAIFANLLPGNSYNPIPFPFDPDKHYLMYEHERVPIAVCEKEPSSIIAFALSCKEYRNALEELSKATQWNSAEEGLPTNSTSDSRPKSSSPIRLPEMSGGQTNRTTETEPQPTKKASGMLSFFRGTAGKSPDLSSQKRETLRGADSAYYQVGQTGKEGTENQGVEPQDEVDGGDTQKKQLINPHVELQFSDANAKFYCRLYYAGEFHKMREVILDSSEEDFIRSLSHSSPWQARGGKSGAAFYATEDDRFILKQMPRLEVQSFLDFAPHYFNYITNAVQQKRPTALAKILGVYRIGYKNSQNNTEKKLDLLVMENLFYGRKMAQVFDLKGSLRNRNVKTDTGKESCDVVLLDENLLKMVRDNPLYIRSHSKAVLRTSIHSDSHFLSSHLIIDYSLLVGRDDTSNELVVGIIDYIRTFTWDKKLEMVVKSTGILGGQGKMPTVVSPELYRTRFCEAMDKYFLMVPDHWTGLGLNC

Activity [1]	Activity [2]	SMILES
17%	30%	Cc1cccc(/C=N/Nc2cc(N3CCOCC3)nc(OCCNC(=O)CCCCCCCC(=O)N[C@H](C(=O)N3C[C@H](O)C[C@H]3C(=O)NCc3ccc(-c4scnc4C)cc3)C(C)(C)C)n2)c1
31%	32%	Cc1cccc(/C=N/Nc2cc(N3CCOCC3)nc(OCCNC(=O)CCCCCCCCC(=O)N[C@H](C(=O)N3C[C@H](O)C[C@H]3C(=O)NCc3ccc(-c4scnc4C)cc3)C(C)(C)C)n2)c1
0%	3%	Cc1cccc(/C=N/Nc2cc(N3CCOCC3)nc(OCCNC(=O)CCCCCC(=O)N[C@H](C(=O)N3C[C@H](O)C[C@H]3C(=O)NCc3ccc(-c4scnc4C)cc3)C(C)(C)C)n2)c1
8%	0%	Cc1cccc(/C=N/Nc2cc(N3CCOCC3)nc(OCCc3ccc(NC(=O)CCC(=O)N[C@H](C(=O)N4C[C@H](O)C[C@H]4C(=O)NCc4ccc(-c5scnc5C)cc4)C(C)(C)C)cc3)n2)c1
45%	81%	Cc1cccc(/C=N/Nc2cc(N3CCOCC3)nc(OCCc3ccc(NC(=O)CCCCCCCCC(=O)N[C@H](C(=O)N4C[C@H](O)C[C@H]4C(=O)NCc4ccc(-c5scnc5C)cc4)C(C)(C)C)cc3)n2)c1
21%	67%	Cc1cccc(/C=N/Nc2cc(N3CCOCC3)nc(OCCNC(=O)CCCCCCCCCCC(=O)N[C@H](C(=O)N3C[C@H](O)C[C@H]3C(=O)NCc3ccc(-c4scnc4C)cc3)C(C)(C)C)n2)c1
44%	47%	Cc1cccc(/C=N/Nc2cc(N3CCOCC3)nc(OCCc3ccc(NC(=O)CCCCC(=O)N[C@H](C(=O)N4C[C@H](O)C[C@H]4C(=O)N[C@@H](C)c4ccc(-c5scnc5C)cc4)C(C)(C)C)cc3)n2)c1
41%	64%	Cc1cccc(/C=N/Nc2cc(N3CCOCC3)nc(OCCc3ccc(NC(=O)CCCCCCCCCC(=O)N[C@H](C(=O)N4C[C@H](O)C[C@H]4C(=O)NCc4ccc(-c5scnc5C)cc4)C(C)(C)C)cc3)n2)c1
0%	0%	Cc1cccc(/C=N/Nc2cc(N3CCOCC3)nc(OCCNC(=O)CCC(=O)N[C@H](C(=O)N3C[C@H](O)C[C@H]3C(=O)NCc3ccc(-c4scnc4C)cc3)C(C)(C)C)n2)c1
0%	0%	Cc1cccc(/C=N/Nc2cc(N3CCOCC3)nc(OCCc3ccc(NC(=O)CC(=O)N[C@H](C(=O)N4C[C@H](O)C[C@H]4C(=O)NCc4ccc(-c5scnc5C)cc4)C(C)(C)C)cc3)n2)c1
0%	0%	Cc1cccc(/C=N/Nc2cc(N3CCOCC3)nc(OCCNC(=O)CC(=O)N[C@H](C(=O)N3C[C@H](O)C[C@H]3C(=O)NCc3ccc(-c4scnc4C)cc3)C(C)(C)C)n2)c1
10%	0%	Cc1cccc(/C=N/Nc2cc(N3CCOCC3)nc(OCCNC(=O)CCCCC(=O)N[C@H](C(=O)N3C[C@H](O)C[C@H]3C(=O)NCc3ccc(-c4scnc4C)cc3)C(C)(C)C)n2)c1
19%	26%	Cc1cccc(/C=N/Nc2cc(N3CCOCC3)nc(OCCc3ccc(NC(=O)CCCCCCC(=O)N[C@H](C(=O)N4C[C@H](O)C[C@H]4C(=O)NCc4ccc(-c5scnc5C)cc4)C(C)(C)C)cc3)n2)c1
3%	48%	Cc1cccc(/C=N/Nc2cc(N3CCOCC3)nc(OCCc3ccc(NC(=O)CCCCCCCCCCC(=O)N[C@H](C(=O)N4C[C@H](O)C[C@H]4C(=O)NCc4ccc(-c5scnc5C)cc4)C(C)(C)C)cc3)n2)c1
51%	0%	Cc1cccc(/C=N/Nc2cc(N3CCOCC3)nc(OCCNC(=O)CCCCCCC(=O)N[C@H](C(=O)N3C[C@H](O)C[C@H]3C(=O)NCc3ccc(-c4scnc4C)cc3)C(C)(C)C)n2)c1
0%	0%	Cc1cccc(/C=N/Nc2cc(N3CCOCC3)nc(OCCNC(=O)CCCC(=O)N[C@H](C(=O)N3C[C@H](O)C[C@H]3C(=O)NCc3ccc(-c4scnc4C)cc3)C(C)(C)C)n2)c1
0%	0%	Cc1cccc(/C=N/Nc2cc(N3CCOCC3)nc(OCCc3ccc(NC(=O)CCCC(=O)N[C@H](C(=O)N4C[C@H](O)C[C@H]4C(=O)NCc4ccc(-c5scnc5C)cc4)C(C)(C)C)cc3)n2)c1
